For 38 variants, yeast fitness results are on record in the RNAGym collection of RNA variant scans (doi:10.1126/science.aae0568).

First the molecules themselves.
B1: tRNA (parent)
chain: GUUCCGUUGGCGUAAUGGUAACGCGUCUCCCUCCUAAGGAGAAGACUGCGGGUUCGAGUCCCGUACGGAACG

Fewer inactive variants are shown than the library holds. Where only a bound is given, the exact number is not on record here.

The variants in this data set derive from B1. Nature of the data set: yeast fitness relative to wild type (ratio to wild type); higher = fitter; tRNA-Arg(CCU), competitive growth, 37 C, YPD. The essentials:
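The tRNA-Arg(CCU) gene variants were made by chemical synthesis with a 3% per-site mutation rate at 69 sites and inserted at the native genomic locus of Saccharomyces cerevisiae. After pooling, the strains were competed in YPD at 37°C for 24 hours in six parallel replicates. Gene amplicons from the start population and each end population were read by 100-nucleotide paired-end sequencing, and Darwinian fitness relative to wild type was taken from genotype frequency changes. Genotypes needed ≥ 100 starting reads, and estimates < 0.5 were set to 0.5.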
GUUCUGUUGGCGUAAUGGUAACGCGACUCCCUCCUAAGGAGAAGACUGCGGGUUCGAGCCCCGUACGGAACG [C5U U26A U59C]: the yeast fitness stood at 0.722.

For GUUCUGUUGGCGUAAUGGGAUCGCGUCUGCCUCCUAAGGAGAAGACUGCGGGUUCGAGUCGCGUACGGAACG [C5U U19G A21U C29G C61G], the yeast fitness is no more than 0.5.

Consider GUUCUGUUGGCGUAAUGGUAACGCGACUCCCUCCUAAGGAGAAGACUGCGGGUUCGAGUCCCGUAUGGAACG [C5U U26A C66U], for which the yeast fitness turned out to be 0.792.

In the case of GUUCUGUUGGCGUAAUGGUAACGCGACUCCCUCCUAAGGAGAAGACUGCGGGUUCGAGUCCCGUGCGGAACG [C5U U26A A65G], the yeast fitness stood at 0.739.

Turning to GUUCUGUUGGCGUAAUGGUAACGCGACUCCCUCCUAAGGAGAAGACUGCGGGUUCGAGUCCCGUACGCAACG [C5U U26A G68C], the yeast fitness was 0.663.

In the case of GUUCUGUUGGCGUAAUGGUAACGCGACUCCCUCCUAAGGAGAAGACUGCGGGUUCGAGUGCCGUACGGAGCG [C5U U26A C60G A70G], the yeast fitness was no more than 0.5.

With GUUCUGUUGGCGUAAUGGUAACGCGUCACCCUCCUAAGGAGAAGACUGCGGGUUCGAGUCCCGUACAGAACG [C5U U28A G67A], the yeast fitness was determined as 0.545.

As to GUUCUGUUGGCGUAAUGGUAACGCGCCUCCCUCCUAAGGAGAAGACUGCGGGUUCGAGUCCCGUACGGAUCG [C5U U26C A70U], the yeast fitness was 0.723.

For GUUCUGUUGGCGUAAUGGUAACGCGUCACCCUCCUAAGGAGAAGACUGCGGGUUCGAGUCCCGUACGGAACG [C5U U28A], the yeast fitness came to 0.864.

Take GUUCUGUUGGCGUAAUGGUAACGCGUCACCCUCCUAAGGAAAAGACUGCGGGUUCGAGUCCCGUAUGGAACG [C5U U28A G41A C66U]: the yeast fitness came to 0.542.

Regarding GUUCUGUUGGCGUAAUGGCAAUGCGUCUCCCUCCUAAGGAGAAGACUGCGGGUUCGAGUCCCGUACGGAACG [C5U U19C C22U], the yeast fitness was 0.721.

With GUUCUGUUGGCGUAAUGGUAACGCGACUCCCUCCUAAGGAGAAGACUGCGGGUUCGAGUCCCGUUCGUAACG [C5U U26A A65U G68U], the yeast fitness turned out to be 0.548.

In the case of GUUCUGUUGGCGUAAUGGGAACGCGUCUCCCUCCUAAGGAGAAGACUGCGGGUUCGAGUCCCGUAAGGAACG [C5U U19G C66A], the yeast fitness turned out to be 0.531.

As for GUUCUGUUGGCGUAAUGGGAACGCGUCUCCCUCCUAAGGAGAAGAAUGCGGGUUGGAGUCCCGUACGGAACG [C5U U19G C46A C55G], the yeast fitness was no more than 0.5.

Consider GUUCUGUUGGCGUAAUGGGAACGCGUCUCCCUCCUAAGGAGAAGACUGCGGGUUCGAGUCCCGUACAGAACG [C5U U19G G67A], for which the yeast fitness amounted to 0.649.

Regarding GUUCUGUUGGCGUAAUGGUAACGCGACUCCCUCCUAAGGAGAAGACUGCGGGUUGGAGUCCCGUACGGAACG [C5U U26A C55G], the yeast fitness was no more than 0.5.

Regarding GUUCUGUUGGCGUAAUGGUAACGCGGCUCCCUCCUAAGGAGACGACUGCGGGUUCGAGUCCGAUAGGGGACG [C5U U26G A43C C62G G63A C66G A69G], the yeast fitness came to 0.549.

For the variant GUUCUGUUGGCGUAAUGGCAACGCGUCUCCCUCCUAAGGAGAAGACUGCGGGUUCGAGUCCCGUACGGGACG [C5U U19C A69G], the yeast fitness came out at 0.706.

As to GUUCUGUUGGCGUAAUGGCAACGCGUCUCCCUCUUAAGGAGAAGACUGCGGGUUCGAGUCCCGUACGGACCG [C5U U19C C34U A70C], the yeast fitness is no more than 0.5.

With GUUCUGUUGGCGUAAUGGCAUCGCGUCUCCUUCCUAAGGAGGUGACUGCGGGUUCGAGUCCCGUCCGGAACG [C5U U19C A21U C31U A42G A43U A65C], the yeast fitness was no more than 0.5.

Turning to GUUCUGUUGGCGUAAUGGGAACGCGUCUCCCUCCUAAGGAGAAGACUGCGGGUUCGAGUCCCGUACGGAACG [C5U U19G], the yeast fitness is 1.

Take GUUCUGUUGGCGUAAUGGAAACGCCUCUACCUCCUAAGGAGAUGACUGCGGGUUCGAGUCCCGUACGGAACG [C5U U19A G25C C29A A43U]: the yeast fitness was no more than 0.5.

As to GUUCUGUUGGCGUAAUGGUAACGCGUCACCCUCUUAAGGAGAAGACUGCGGGUUCGAGUCUCGUACGGAACG [C5U U28A C34U C61U], the yeast fitness was no more than 0.5.

For the variant GUUCUGUUGGCGUAAUGGGAACGCGUCUCCCUCCUAAGGAGAAGAUUGCGGGUUCGAGUCCCGUACGGCACG [C5U U19G C46U A69C], the yeast fitness is no more than 0.5.

As for GUUCUGUUGGCGUAAUGGUAACGCGUCACCCUCCUAAGGAAAAGACUGCGGGUCCGAGUCCCGUACGGAACG [C5U U28A G41A U54C], the yeast fitness was no more than 0.5.

On to GUUCUGUUGGCGUAAUGGUAACGCGUCACCCUCCCAAGGAGAAGACUGCGGGUUCGAGACCCGUACGGAACG [C5U U28A U35C U59A], for which the yeast fitness is no more than 0.5.

GUUCUGUUGGCGUAAUGGGAACACGUCUCCCUCCUAAGGAGAAGAAUGCGGGUUCGAGUCCCGUACGGAACG [C5U U19G G23A C46A]: the yeast fitness is no more than 0.5.

In the case of GUUCUGUUGGCGUAAUGGGAACACGUCUCCCUCCUAAGGAGAAGACUGCGGGUUCGAGUCCCGUACGGAACG [C5U U19G G23A], the yeast fitness is no more than 0.5.

On to GUUCUGUUGGCGUAAUGGUAACGCGACUCCCUCCUAAGGAGAAGACUGCGGGUCCGAGUCCCGUACGGAACG [C5U U26A U54C], for which the yeast fitness was 0.644.

GUUCUGUUGGCGUAAUGGUAACGCGCCUCCCUCCUAAGGAGAAGACUGCCCGUUCCAGUCCCGUACAGAACG [C5U U26C G50C G51C G56C G67A]: the yeast fitness is no more than 0.5.

Take GUUCUGUUGGCGUAAUGGUAACGCGACUCCCUGCUAAGGAGAAGAUUGCGGGUUGGAGUCCCGUAAGGAACG [C5U U26A C33G C46U C55G C66A]: the yeast fitness was 0.539.

For the variant GUUCUGUUGGCGUAAUGGUAACGCGUCACCCUCCUAAGGAGAAGACUGCGGGUUCGAGUCCGGUACGGAACG [C5U U28A C62G], the yeast fitness was no more than 0.5.

On to GUUCUGUUGGCGUAAUGGUAACGCGUCACCCUCCUAAGGAAAAGACUGCGGGUUCGAGUCCCGUACGGAUCG [C5U U28A G41A A70U], for which the yeast fitness is no more than 0.5.

As to GUUCUGUUGGCGUAAUGGUAACGCGGCUCCCUCCUAAGGAGAAGACUGGGGGUUCGAGUCCCGUACGGAACG [C5U U26G C49G], the yeast fitness is no more than 0.5.

With GUUCUGUUGGCGUAAUGGUAACGCGACUCCCUCCUAAGGAGAUGACUGCGGGUUCGAGUCCCGUACGGAACG [C5U U26A A43U], the yeast fitness was 0.715.

For the variant GUUCUGUUGGCGUAAUGGGAUCGCGUCUGCCUCCUAAGGAGAAGACUGCGGGUUCGAGUCCCGUACGGAACG [C5U U19G A21U C29G], the yeast fitness is no more than 0.5.

Regarding GUUCUGUUGGCGUAAUGGUAACGCGACUCCCUCCUAAGGAGAAGACUGCGGGUUCGAGUCCCGUACGGCACG [C5U U26A A69C], the yeast fitness came out at 0.78.

As to GUUCUGUUGGCGUAAUGGUAACGCGUCACCCUCCUAAGGAAAAGACUGCGGGUUCGAGUCCCGUACGGAACG [C5U U28A G41A], the yeast fitness was found to be 0.534.
